Test results from ChEMBL document CHEMBL1126020, “Potent non-6-fluoro-substituted quinolone antibacterials: synthesis and biological activity” (1992).
≈ marks a conversion by molar mass, not a printed value.

Assays:
Type in all cases: functional
[1] = test system: Pseudomonas aeruginosa; assay: In vitro antimicrobial activity against strain Pseudomonas aeruginosa 9843
Summary of the method: (§1)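 MICs by serial 2-fold broth dilution in nutrient broth. Inoculum adjusted to 10^6 CFU/mL, with compounds tested from 0.0005 to 250 μg/mL. Plates incubated 18 h at 37 °C. MIC taken as the lowest concentration preventing visible bacterial growth.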

[2] = test system: Morganella morganii; assay: In vitro antimicrobial activity against strain Morganella morganii 15153; summary of the method: as §1
[3] = test system: Streptococcus pneumoniae; assay: In vitro antimicrobial activity against strain Streptococcus pneumoniae 9585; summary of the method: as §1
[4] = test system: Escherichia coli; assay: In vitro antimicrobial activity against strain Escherichia coli 15119; summary of the method: as §1
[5] = test system: Klebsiella pneumoniae; assay: In vitro antimicrobial activity against strain Klebsiella pneumoniae 9664; summary of the method: as §1
[6] = test system: Staphylococcus aureus; assay: In vitro antimicrobial activity against strain Staphylococcus aureus 9537; summary of the method: as §1
[7] = test system: Enterococcus faecalis; assay: In vitro antimicrobial activity against strain Enterococcus faecalis 9809; summary of the method: as §1
[8] = test system: Enterobacter cloacae; assay: In vitro antimicrobial activity against strain Enterobacter cloacae 9656
[9] = test system: Proteus mirabilis; assay: In vitro antimicrobial activity against strain Proteus mirabilis 9900; summary of the method: as §1

| Compound | MIC [1] [µg/mL] | MIC [2] [µg/mL] | MIC [3] [µg/mL] | MIC [4] [ng/mL] | MIC [5] [µg/mL] | MIC [6] [µg/mL] | MIC [7] [µg/mL] | MIC [8] [µg/mL] | MIC [9] [µg/mL] |
| --- | --- | --- | --- | --- | --- | --- | --- | --- | --- |
| NC1CCN(c2cc3c(cc2F)c(=O)c(C(=O)O)cn3C2CC2)C1 (stereo not given) | 0.25 (≈ 0.754 µM) | 0.016 (≈ 0.0483 µM) | 0.13 (≈ 0.392 µM) | 4 (≈ 0.0121 µM) | 0.03 (≈ 0.0905 µM) | 0.03 (≈ 0.0905 µM) | 0.25 (≈ 0.754 µM) | 0.004 (≈ 0.0121 µM) | 0.03 (≈ 0.0905 µM) |
| NC1CCN(c2ccc3c(=O)c(C(=O)O)cn(C4CC4)c3c2F)C1 (stereo not given) | 0.25 (≈ 0.754 µM) | 0.016 (≈ 0.0483 µM) | 0.5 (≈ 1.51 µM) | 8 (≈ 0.0241 µM) | 0.016 (≈ 0.0483 µM) | 0.03 (≈ 0.0905 µM) | 0.25 (≈ 0.754 µM) | 0.03 (≈ 0.0905 µM) | 0.03 (≈ 0.0905 µM) |
| NC1CCN(c2cc(F)c3c(=O)c(C(=O)O)cn(C4CC4)c3c2F)C1 (stereo not given) | 2 (≈ 5.73 µM) | 0.06 (≈ 0.172 µM) | 4 (≈ 11.5 µM) | 60 (≈ 0.172 µM) | 0.13 (≈ 0.372 µM) | 0.13 (≈ 0.372 µM) | 4 (≈ 11.5 µM) | 0.06 (≈ 0.172 µM) | 0.13 (≈ 0.372 µM) |
| O=C(O)c1cn(C2CC2)c2cc(N3CCNCC3)c(F)cc2c1=O [CIPROFLOXACIN] |  | 0.08 (≈ 0.241 µM) | 0.25 (≈ 0.754 µM) |  | 0.06 (≈ 0.181 µM) | 0.06 (≈ 0.181 µM) | 0.5 (≈ 1.51 µM) |  | 0.008 (≈ 0.0241 µM) |

The remaining molecules from weak to strong by MIC [1], led by results:

| MIC [1] [µg/mL] | MIC [2] [µg/mL] | MIC [3] [µg/mL] | MIC [4] [ng/mL] | MIC [5] [µg/mL] | MIC [6] [µg/mL] | MIC [7] [µg/mL] | MIC [8] [µg/mL] | MIC [9] [µg/mL] | Compound |
| --- | --- | --- | --- | --- | --- | --- | --- | --- | --- |
| 4 (≈ 12.1 µM) | 0.25 (≈ 0.754 µM) | 4 (≈ 12.1 µM) | 130 (≈ 0.392 µM) | 0.5 (≈ 1.51 µM) | 1 (≈ 3.02 µM) | 16 (≈ 48.3 µM) | 0.13 (≈ 0.392 µM) | 0.5 (≈ 1.51 µM) | NC1CCN(c2cc(F)c3c(=O)c(C(=O)O)cn(C4CC4)c3c2)C1 (stereo not given) |
| 0.5 (≈ 1.6 µM) | 0.13 (≈ 0.415 µM) | 2 (≈ 6.38 µM) | 8 (≈ 0.0255 µM) | 0.06 (≈ 0.191 µM) | 0.25 (≈ 0.798 µM) | 4 (≈ 12.8 µM) | 0.13 (≈ 0.415 µM) | 0.13 (≈ 0.415 µM) | NC1CCN(c2ccc3c(=O)c(C(=O)O)cn(C4CC4)c3c2)C1 (stereo not given) |
| 0.13 (≈ 0.372 µM) | 0.016 (≈ 0.0458 µM) | 0.03 (≈ 0.0859 µM) | 8 (≈ 0.0229 µM) | 0.03 (≈ 0.0859 µM) | 0.008 (≈ 0.0229 µM) | 2 (≈ 5.73 µM) | 0.016 (≈ 0.0458 µM) | 0.016 (≈ 0.0458 µM) | NC1CCN(c2c(F)cc3c(=O)c(C(=O)O)cn(C4CC4)c3c2F)C1 (stereo not given) |
